Source: PubChem BioAssay (The Scripps Research Institute Molecular Screening Center)
M5 PAM: human M5 muscarinic receptor positive allosteric modulators, primary screen, CHO-K1 cells, Fluo-8 calcium fluorescence. CHO-K1 hM5, ACh EC20 PAM; 0% = ACh EC20, 100% = ACh EC100. Muscarinic acetylcholine receptor M5 (Homo sapiens), P08912. 360,000 tested, 0.3% active. activation, % at 3 µM. AID 624038, 2012;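 active means activation above the run cutoff, the mean activation of all test compounds plus 3 SD, cut at about 18% in these data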
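System: CHO-K1 hM5 cells. Reagent: acetylcholine, EC20 level. Compound dosing: single dose, 3 µM nominal final test concentration. Timing: Post-acetylcholine fluorescence recording 140 s. Detection: Fluo-8 calcium fluorescence. Read-out: % activation, ACh-normalized. Benchmarks: ACh EC20 and EC100 wells. Repeats: singlicate, one well per test compound.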
M5 antag: human M5 muscarinic receptor antagonists, primary screen, CHO cells, Fluo-8 calcium fluorescence; AID 624040, 2012; CHO-hM5 cells, ACh EC80; 360,000 tested, 0.59% active; inhibition, % at 3 µM; Muscarinic acetylcholine receptor M5 (Homo sapiens), P08912;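 active means inhibition above a per-plate cutoff, the mean of that plate's test compounds plus 3 SD, cut at about 27% in these data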;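 further: 0% = acetylcholine EC80 with DMSO and 100% = DMSO without agonist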
CHRM4 PAM: human M4 muscarinic receptor positive allosteric modulators, primary screen, CHO-K1 cells, Fluo-8 calcium fluorescence; AID 624126, 2012; 360,000 tested, 0.4% active; activation, % at 3 µM; Muscarinic acetylcholine receptor M4 (Homo sapiens), P08173; CHO-K1 hM4/Gqi5, ACh EC20; 0% = ACh EC20, 100% = maximal ACh;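 active means activation above its plate's cutoff, the mean activation of sample wells plus 3 SD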
Target sequence (P08173 whole entry, looked up): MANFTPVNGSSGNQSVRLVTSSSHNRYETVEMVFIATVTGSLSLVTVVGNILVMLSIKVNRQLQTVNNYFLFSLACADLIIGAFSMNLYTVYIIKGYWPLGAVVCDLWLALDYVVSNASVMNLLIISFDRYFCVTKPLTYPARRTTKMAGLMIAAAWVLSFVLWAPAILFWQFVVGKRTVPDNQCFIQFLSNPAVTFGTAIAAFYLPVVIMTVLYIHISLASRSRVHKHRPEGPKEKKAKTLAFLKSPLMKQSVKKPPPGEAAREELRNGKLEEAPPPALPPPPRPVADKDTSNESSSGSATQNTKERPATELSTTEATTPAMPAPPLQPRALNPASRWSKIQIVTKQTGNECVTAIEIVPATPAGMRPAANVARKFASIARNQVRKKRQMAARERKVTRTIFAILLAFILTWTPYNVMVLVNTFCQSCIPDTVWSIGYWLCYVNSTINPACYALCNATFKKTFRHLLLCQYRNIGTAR
CHRM4 antagonist: human M4 muscarinic receptor antagonists, primary screen, CHO cells, Fluo-8 calcium fluorescence | Muscarinic acetylcholine receptor M4 (Homo sapiens), P08173 | CHO-hM4 cells, ACh EC80 | inhibition, % at 3 µM | 360,000 tested, 0.73% active;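 active means inhibition above its plate's cutoff, the mean inhibition of sample wells plus 3 SD, cut at about 27% in these data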;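 further: 0% = acetylcholine EC80 with DMSO and 100% = DMSO without agonist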
CHRM5 agonist: human M5 muscarinic receptor agonists, primary screen, CHO-K1 cells, Fluo-8 calcium fluorescence | Muscarinic acetylcholine receptor M5 (Homo sapiens), P08912 | CHO-K1 hM5 cells; 0% DMSO wells, 100% maximal acetylcholine response | activation, % at 3 µM | 360,000 tested, 0.19% active | AID 624037, 2012;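 active means activation above the run's mean over test compounds plus 3 SD, cut at about 23% in these data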;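 further: signal is peak over basal fluorescence ratio across the kinetic read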
M4 ag: human M4 muscarinic receptor agonists, primary screen, CHO-K1 cells, Fluo-8 calcium fluorescence. Muscarinic acetylcholine receptor M4 (Homo sapiens), P08173. CHO-K1 hM4/Gqi5; vehicle 0%, full acetylcholine response 100%. activation, % at 3 µM. 360,000 tested, 0.14% active. AID 624127, 2012;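 active means activation above the run mean over all test wells plus 3 SD, cut at about 32% in these data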;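 further: peak over basal fluorescence ratio per well then scaled between controls; 0% = DMSO wells and 100% = acetylcholine at EC100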
* = called active by the depositor. Sampled rows, rich in hits. Any-hit rate of the full collection: about 1.8%.

SMILES	M5 PAM	M5 antag	CHRM4 PAM	CHRM4 antagonist	CHRM5 agonist	M4 ag
CC1CCCC(NC(=O)c2cccc(S(=O)(=O)N3CCOCC3)c2)C1C (stereo unspecified)	-4	-3	16*	-19	1	1
Cc1ccc(-n2c(-c3ccc(Cl)cc3)n[nH]c2=S)c(C)c1	-2	30*	23*	21	4	6
COc1cccc(NC(=O)CSCC(=O)Nc2ccccc2)c1	-3	-7	-4	-3	2	1
C=C1c2nc3ccccc3n2C=C(c2ccc(C)cc2)N1c1ccccc1	-5	13	2	13	4	3
CC(NC=C1C(=O)OC(C)(C)OC1=O)C(=O)O (stereo unspecified)	-4	-2	5	-1	-1	1
CSc1nncc(-c2ccc(F)cc2)n1	3	-5	-1	3	-4	33*
O=C(O)CCN1C(=O)c2ccc(Oc3ccc([N+](=O)[O-])cc3)cc2C1=O	-5	5	-1	0	-3	0
O=C(Nc1cccn(Cc2ccc(F)cc2)c1=O)NC1CCCCC1	-3	2	-6	2	1	2
CC(=O)Nc1ccc(OCC(O)Cn2c3ccccc3c3ccccc32)c(C)c1 (stereo unspecified)	-12	15	-11	27*	11	26
Nc1ccccc1-n1c(=O)n(Cc2ccccc2F)c(=O)c2[nH]cnc21	11	-6	6	-7	-3	1
O=C(NNc1ccc(F)cc1F)c1c(F)cccc1Cl	9	-15	-9	-6	5	1
COc1cc(/C=C2/C(=O)NN(c3ccc(Cl)cc3)C2=O)cc(Br)c1O	20*	-4	3	-1	6	0
O=C(Nc1ccc(Cl)cc1)N(C1=NCCC1)c1ccc(OC(F)F)cc1	-11	27*	-13	4	5	9
O=S(=O)(c1ccc(Cl)c(Cl)c1)c1snnc1-c1ccccc1	-17	11	-19	40*	-8	-2
O=c1ncccn1C1OC(CO)C(O)C1O (stereo unspecified)	0	-7	3	-9	3	0
O=C(N/N=C/c1cc(Cl)c(O)c(Cl)c1)c1cc2c(ccc3ccccc32)o1	1	4	-2	-4	-1	7
CSCCC(=O)N1CCC(CCC(=O)NC2CC2)CC1	2	-10	1	-17	-3	0
O=C(OCC(=O)N(C1CCCCC1)C1CCCCC1)c1ccc(Cl)nc1	6	-13	20	-7	4	1
COc1ccc(C(=O)Nc2nncs2)cc1S(=O)(=O)N1CCOCC1	1	10	2	-1	-2	2
O=c1[nH]c(-c2ccccc2)nc(CN2CCCCC2)c1O	0	-2	21*	-15	0	1
Cc1ccc2nc(C)cc(C(=O)NC3CCCCCC3)c2c1	-7	-4	25*	-19	5	2
CCc1ccc(OCc2cnc(Cl)s2)cc1	2	7	-1	-2	2	0
CN(CCOC(=O)C1c2ccccc2Oc2ccccc21)C(C)(C)C	-23	98*	-22	99*	-6	1
CC(C)(C)NC(=O)CN(Cc1cccs1)C(=O)CNS(=O)(=O)c1ccc(F)cc1	7	-4	9	-6	3	3
COc1ccc(NC(=O)C2CCN(C(=O)c3cccs3)CC2)cc1OC	0	4	3	-6	-6	0
SMILES	M5 PAM	M5 antag	CHRM4 PAM	CHRM4 antagonist	CHRM5 agonist	M4 ag
COC(c1ccccc1)c1nnc(CCC(=O)N2CCN(Cc3cccs3)CC2)o1 (stereo unspecified)	-2	4	-1	1	-3	2
CC(=O)/C(C[N+]1(C)CCCCC1)=N\O	-23	43*	-17	34*	-8	1
CC1(C)Cc2ccccc2C(c2cc3ccccc3oc2=O)=N1	16	-3	-2	0	2	1
COc1cccc(NC(=O)C2C3C=CC(O3)C2C(=O)NCc2cccnc2)c1 (stereo unspecified)	3	6	37*	2	0	0
O=c1c2ccccc2nc2n1CCCCC2	-8	10	-11	14	-12	0
COc1ccccc1CCN1CCCC(CN(C)CC(C)(C)CO)C1 (stereo unspecified)	-1	11	-16	30*	-16	1
CC(C)(C)OC(=O)CC[C@@H](C(=O)NCCCCCCCCCCC(=O)N1CCN(C(=O)OC(C)(C)C)CC1)n1cc(CCCCCNC(=O)OC(C)(C)C)nn1	8	-13	14	-11	6	4
COc1ccc(CCC(C)NC2C3CC4CC(C3)CC2C4)cc1 (stereo unspecified)	-16	21	-34	66*	-8	7
N#CC1(NC(=O)COC(=O)C2=COCCO2)CCCCC1	1	11	4	7	19	113*
CCc1ccccc1NC(=O)CCc1c(C)nc(SC)nc1C	-6	15	2	-8	-4	1
O=c1cc(O)n(Cc2ccc(F)cc2)c(=O)[nH]1	0	9	-2	-1	0	1
CCCN1CCN(C(=O)c2cc3c(s2)-c2ccccc2OC3)CC1	0	-1	2	-2	-1	3
CC(=O)c1sc(NC(=O)C2(F)C(F)(F)C(F)(F)C(F)(F)C(F)(F)C2(F)F)nc1C	-11	29*	-14	12	8	14
COc1cc([N+](=O)[O-])ccc1NC(=O)Nc1ccc2c(c1)OCCO2	22*	11	-5	1	4	0
O=C(NC(c1ccccc1)C(Cl)Cl)c1ccccc1 (stereo unspecified)	5	-3	-7	-3	0	1
COc1ccc(C2C(C#N)=C(N)Oc3cc(O)ccc32)cc1C (stereo unspecified)	-6	7	1	-5	24*	5
CC(C)(C)c1ccc(NC(=O)Nc2ccc(F)cc2)cc1	-16	79*	-20	51*	2	31
Cc1oc2c(CN3CCOCC3)c(O)ccc2c(=O)c1-c1ccc(Cl)cc1	16	-11	-32	7	-1	1
N#Cc1cccc(C#N)c1Oc1ccc(S(=O)(=O)Nc2ccc(Cl)cc2)cc1	-15	15	-32	12	7	17
